The record followed here is ChEMBL document CHEMBL4819017 (Eur J Med Chem, 2021).

Values joined by “and” are separate entries in the source; they are usually repeats but may differ in a detail not shown here. Equal values may be shown once.

In data set [1] the target is Phosphatidylinositol 4,5-bisphosphate 3-kinase catalytic subunit alpha isoform (Homo sapiens, UniProt P42336). Briefly: Inhibition of human full length p110alpha (1 to 1068 residues) expressed in baculovirus-infected Sf21 cells by ADP-Hunter Plus assay.
Sequence of Phosphatidylinositol 4,5-bisphosphate 3-kinase catalytic subunit alpha isoform (P42336 whole entry, the tested form may be a part, canonical isoform): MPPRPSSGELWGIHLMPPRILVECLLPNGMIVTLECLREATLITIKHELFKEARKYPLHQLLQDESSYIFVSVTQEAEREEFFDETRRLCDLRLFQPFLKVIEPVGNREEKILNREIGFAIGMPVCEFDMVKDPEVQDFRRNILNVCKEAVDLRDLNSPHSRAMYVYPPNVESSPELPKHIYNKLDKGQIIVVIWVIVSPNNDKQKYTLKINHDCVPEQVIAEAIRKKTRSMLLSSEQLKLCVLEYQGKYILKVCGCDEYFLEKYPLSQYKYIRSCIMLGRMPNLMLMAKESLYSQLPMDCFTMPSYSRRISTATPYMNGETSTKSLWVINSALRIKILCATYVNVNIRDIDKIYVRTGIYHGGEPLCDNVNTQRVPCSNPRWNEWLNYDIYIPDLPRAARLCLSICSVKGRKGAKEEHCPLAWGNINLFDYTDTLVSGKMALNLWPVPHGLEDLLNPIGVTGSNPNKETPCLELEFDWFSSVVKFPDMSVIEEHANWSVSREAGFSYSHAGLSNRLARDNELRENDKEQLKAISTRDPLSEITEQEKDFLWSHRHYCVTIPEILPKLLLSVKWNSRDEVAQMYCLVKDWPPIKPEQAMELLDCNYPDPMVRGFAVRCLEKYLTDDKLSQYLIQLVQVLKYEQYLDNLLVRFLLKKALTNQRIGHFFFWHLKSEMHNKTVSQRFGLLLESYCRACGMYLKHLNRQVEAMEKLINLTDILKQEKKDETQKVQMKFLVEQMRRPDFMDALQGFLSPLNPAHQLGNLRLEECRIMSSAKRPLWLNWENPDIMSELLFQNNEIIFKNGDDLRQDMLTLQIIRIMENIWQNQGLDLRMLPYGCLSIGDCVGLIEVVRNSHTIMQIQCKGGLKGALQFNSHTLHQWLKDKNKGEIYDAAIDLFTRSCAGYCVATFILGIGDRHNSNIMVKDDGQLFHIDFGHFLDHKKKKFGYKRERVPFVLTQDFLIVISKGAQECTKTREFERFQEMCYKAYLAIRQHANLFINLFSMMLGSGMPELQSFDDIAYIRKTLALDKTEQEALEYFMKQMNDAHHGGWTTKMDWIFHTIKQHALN
For data set [2], the target named is Serine/threonine-protein kinase mTOR (Homo sapiens, UniProt P42345). Briefly: Inhibition of recombinant human GST tagged mTOR (1360 to 2549 residues) expressed in baculovirus expression system measured by LanthaScreen assay. A digest of the protocol:
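mTOR inhibition measured by LanthaScreen assay; IC50 values average two independent experiments.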
A general note: TR-FRET usually uses a lanthanide donor and a delayed reading to cut background.

Data set [3] addresses Voltage-gated inwardly rectifying potassium channel KCNH2 (Homo sapiens, UniProt Q12809). Description: Inhibition of human ERG by fluorescence polarization assay. A digest of the protocol:
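Predictor h-ERG membrane preparations (sonicated) incubated with test compound dilutions and fluorescent tracer (working 4X tracer at 4 nM) at room temperature for ≥1 h. Read-out by fluorescence polarization, ex 530/25, em 590/35.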
(In general: Fluorescence polarisation rises when a labelled molecule tumbles more slowly, as on binding a larger partner.)

For another data set, the species on record is Homo sapiens. Description: Selectivity ratio of IC50 for recombinant human GST tagged mTOR (1360 to 2549 residues) expressed in baculovirus expression system to IC50 for human full length p110alpha (1 to 1068 residues) expressed in baculovirus-infected Sf21 cells. A digest of the protocol: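 mTOR activity measured by LanthaScreen assay. PI3K-α activity measured by ADP Hunter Plus (ADP accumulation, fluorescence ex 544/em 580 nm), normalized to no-compound control and fitted to a sigmoid dose-response curve. IC50s are the average of two independent experiments. Ratio is mTOR IC50 over PI3K-α IC50.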

Data set [4] is described as follows: Inhibition of PI3K/mTOR in human U2OS cells assessed as inhibition of AKT1 phosphorylation at Ser473 residue by C-ELISA. Type of data set: cell-based. The procedure, abridged:
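U2OS osteosarcoma cells grown in 0.1% FBS and serum-stimulated. Endogenous phospho-AKT1 Ser473 quantified by cell-based ELISA with chemiluminescent substrate. Signal plotted against inhibitor concentration and fitted to a sigmoid dose-response curve.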
A general note: ELISA stands for enzyme-linked immunosorbent assay.

A short description of data set [5]: AUC (infinity) in BALB/c mouse at 5 mg/kg, iv measured for 8 hrs. It is filed as ADME, organism-based. More on the design: route intravenous, dose 5 mg/kg, time 8 hrs. As to conditions: in vivo. A digest of the protocol:
(§1)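 BALB/c mice dosed I.V. or P.O. at the stated dose; plasma levels followed for 8 h. Parameters from noncompartmental analysis: AUC (h.ng/ml), T1/2 (h), Cl (L/h/Kg), Vd (L/Kg), Cmax (ng/ml), Tmax (h).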

The nature of data set [6]: Metabolic stability in human liver microsomes assessed as parent compound remaining in presence of NADPH regenerating system at 0.5 uM measured after 15 mins by LC-MS/MS analysis. Type of data set: ADME, Microsome. The conditions noted are these: read-out: Stabilty. A digest of the protocol:
(§2)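 Human, mouse or rat liver microsomes at 0.5 mg/ml protein with compound at 0.5 µM and NADPH-regenerating system, 37 °C with shaking. Control wells contain 0.1 M potassium phosphate instead of the regenerating system. Reaction stopped with acetonitrile/0.1% formic acid, centrifuged, supernatant analyzed by LC-MS/MS. Result is percent parent compound remaining.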

The nature of data set [7]: Metabolic stability in mouse liver microsomes assessed as parent compound remaining in presence of NADPH regenerating system at 0.5 uM measured after 15 mins by LC-MS/MS analysis. It is filed as ADME, Microsome. As to conditions: read-out: Stabilty. The procedure, abridged:
as §2

The nature of data set [8]: Metabolic stability in rat liver microsomes assessed as parent compound remaining in presence of NADPH regenerating system at 0.5 uM measured after 15 mins by LC-MS/MS analysis. It is filed as ADME, Microsome. The conditions noted are these: read-out: Stabilty. A digest of the protocol:
as §2

The target of a further data set is T1, Cytochrome P450 1A2 (Homo sapiens, UniProt P05177).
T1 sequence (P05177 whole entry): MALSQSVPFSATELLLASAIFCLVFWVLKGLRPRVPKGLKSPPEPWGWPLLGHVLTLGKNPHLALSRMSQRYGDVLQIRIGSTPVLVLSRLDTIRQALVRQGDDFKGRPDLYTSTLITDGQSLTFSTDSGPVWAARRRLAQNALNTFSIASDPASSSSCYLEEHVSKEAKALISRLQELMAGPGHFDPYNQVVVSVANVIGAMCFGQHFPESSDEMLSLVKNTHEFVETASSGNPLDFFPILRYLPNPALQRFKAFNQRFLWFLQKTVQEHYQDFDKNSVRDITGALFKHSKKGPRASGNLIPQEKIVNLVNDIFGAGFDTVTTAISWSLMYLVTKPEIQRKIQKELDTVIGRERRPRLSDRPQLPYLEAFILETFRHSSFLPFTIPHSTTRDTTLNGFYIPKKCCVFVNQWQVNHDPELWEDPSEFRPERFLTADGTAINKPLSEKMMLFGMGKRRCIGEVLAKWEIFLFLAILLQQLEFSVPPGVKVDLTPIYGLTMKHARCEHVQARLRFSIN
Briefly: Inhibition of CYP1A2 (unknown origin) using Luciferin-ME as substrate at 10 uM preincubated with enzyme and substrate for 5 mins followed by addition of NADPH regeneration system and measured after 60 mins by luminescence method. Type of data set: ADME. A digest of the protocol: (§3)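 P450-Glo luminescence assays with these substrates: Luciferin-ME (CYP1A2), Luciferin-PPXE (CYP3A4), Luciferin-H (CYP2C9), LuciferinH-EG (CYP2C19), Luciferin-ME-EG (CYP2D6). Compounds run in 1/3 serial dilutions from 10 µM in 0.5% DMSO with enzyme and substrate. After 5 min preincubation, NADPH regeneration reagent added; 60 min at 37 °C, then detection reagent for 30 min. Background subtracted.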

The target in another data set is Cytochrome P450 3A4 (Homo sapiens, UniProt P08684). Description: Inhibition of CYP3A4 (unknown origin) using Luciferin-PPXE as substrate at 10 uM preincubated with enzyme and substrate for 5 mins followed by addition of NADPH regeneration system and measured after 60 mins by luminescence method. It is filed as ADME. The procedure, abridged:
as §3

For another data set, the target named is Cytochrome P450 2C9 (Homo sapiens, UniProt P11712). Description: Inhibition of CYP2C9 (unknown origin) using Luciferin-H as substrate at 10 uM preincubated with enzyme and substrate for 5 mins followed by addition of NADPH regeneration system and measured after 60 mins by luminescence method. Type of data set: ADME. A digest of the protocol: as §3
Sequence of Cytochrome P450 2C9 (P11712 whole entry): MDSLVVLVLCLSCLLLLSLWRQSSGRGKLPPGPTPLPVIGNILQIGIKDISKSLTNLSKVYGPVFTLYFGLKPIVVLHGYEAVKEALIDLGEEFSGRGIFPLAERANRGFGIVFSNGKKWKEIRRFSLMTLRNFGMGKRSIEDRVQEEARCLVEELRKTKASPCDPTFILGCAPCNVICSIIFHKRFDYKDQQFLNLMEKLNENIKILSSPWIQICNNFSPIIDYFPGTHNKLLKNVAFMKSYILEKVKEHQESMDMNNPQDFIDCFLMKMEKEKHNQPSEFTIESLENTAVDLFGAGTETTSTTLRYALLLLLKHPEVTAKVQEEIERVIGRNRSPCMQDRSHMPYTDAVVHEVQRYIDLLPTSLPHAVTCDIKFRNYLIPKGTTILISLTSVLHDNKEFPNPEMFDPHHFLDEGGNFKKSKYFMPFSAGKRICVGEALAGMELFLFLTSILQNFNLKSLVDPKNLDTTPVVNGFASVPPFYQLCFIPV
The target in the next data set is Cytochrome P450 2C19 (Homo sapiens, UniProt P33261). Briefly: Inhibition of CYP2C19 (unknown origin) using LuciferinH-EG as substrate at 10 uM preincubated with enzyme and substrate for 5 mins followed by addition of NADPH regeneration system and measured after 60 mins by luminescence method. Type of data set: ADME. The procedure, abridged:
as §3

The target in another data set is Cytochrome P450 2D6 (Homo sapiens, UniProt P10635). Description: Inhibition of CYP2D6 (unknown origin) using Luciferin-ME-EG as substrate at 10 uM preincubated with enzyme and substrate for 5 mins followed by addition of NADPH regeneration system and measured after 60 mins by luminescence method. It is filed as ADME. The procedure, abridged:
as §3

The nature of data set [9]: Half life in BALB/c mouse at 5 mg/kg, iv measured for 8 hrs. Type of data set: ADME, organism-based. As to conditions: in vivo. A digest of the protocol:
as §1

Data set [10] is described as follows: Clearance in BALB/c mouse at 5 mg/kg, iv measured for 8 hrs. Type of data set: ADME, organism-based. The conditions noted are these: in vivo. A digest of the protocol: as §1
Data set [11] can be described thus: Volume of distribution in BALB/c mouse at 5 mg/kg, iv measured for 8 hrs. Type of data set: ADME, organism-based. The conditions noted are these: in vivo. A digest of the protocol:
(§4)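 Dosing in BALB-C mice intravenously or orally, with plasma sampled over 8 h. Parameters (AUC, T1/2, Cl, Vd, Cmax, Tmax) come from a noncompartmental model. Units: AUC h.ng/ml, Vd L/Kg, Cmax ng/ml, Tmax h.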

Data set [12] is described as follows: Cmax in BALB/c mouse at 10 mg/kg, po measured for 8 hrs. Type of data set: ADME, organism-based. Further details: route oral, dose 10 mg/kg, time 8 hrs. As to conditions: in vivo. A digest of the protocol:
as §1

Data set [13] in a line: Tmax in BALB/c mouse at 10 mg/kg, po measured for 8 hrs. As to conditions: in vivo. Type of data set: ADME, organism-based. The procedure, abridged: as §4
The nature of data set [14]: Half life in BALB/c mouse at 10 mg/kg, po measured for 8 hrs. Type of data set: ADME, organism-based. The conditions noted are these: in vivo. The procedure, abridged:
as §1

Data set [15] is described as follows: AUC(infinity) in BALB/c mouse at 10 mg/kg, po measured for 8 hrs. It is filed as ADME, organism-based. More on the design: route oral, time 8 hrs, dose 10 mg/kg. As to conditions: in vivo. A digest of the protocol:
as §1

A short description of data set [16]: Oral bioavailability in BALB/c mouse at 10 mg/kg measured for 8 hrs. The conditions noted are these: in vivo. It is filed as ADME, organism-based. The procedure, abridged:
as §1

Data set [17] in a line: Plasma concentration in BALB/c mouse at 10 mg/kg, po measured for 8 hrs. Type of data set: ADME, organism-based. A digest of the protocol:
as §4

Sequence of Voltage-gated inwardly rectifying potassium channel KCNH2 (Q12809 whole entry): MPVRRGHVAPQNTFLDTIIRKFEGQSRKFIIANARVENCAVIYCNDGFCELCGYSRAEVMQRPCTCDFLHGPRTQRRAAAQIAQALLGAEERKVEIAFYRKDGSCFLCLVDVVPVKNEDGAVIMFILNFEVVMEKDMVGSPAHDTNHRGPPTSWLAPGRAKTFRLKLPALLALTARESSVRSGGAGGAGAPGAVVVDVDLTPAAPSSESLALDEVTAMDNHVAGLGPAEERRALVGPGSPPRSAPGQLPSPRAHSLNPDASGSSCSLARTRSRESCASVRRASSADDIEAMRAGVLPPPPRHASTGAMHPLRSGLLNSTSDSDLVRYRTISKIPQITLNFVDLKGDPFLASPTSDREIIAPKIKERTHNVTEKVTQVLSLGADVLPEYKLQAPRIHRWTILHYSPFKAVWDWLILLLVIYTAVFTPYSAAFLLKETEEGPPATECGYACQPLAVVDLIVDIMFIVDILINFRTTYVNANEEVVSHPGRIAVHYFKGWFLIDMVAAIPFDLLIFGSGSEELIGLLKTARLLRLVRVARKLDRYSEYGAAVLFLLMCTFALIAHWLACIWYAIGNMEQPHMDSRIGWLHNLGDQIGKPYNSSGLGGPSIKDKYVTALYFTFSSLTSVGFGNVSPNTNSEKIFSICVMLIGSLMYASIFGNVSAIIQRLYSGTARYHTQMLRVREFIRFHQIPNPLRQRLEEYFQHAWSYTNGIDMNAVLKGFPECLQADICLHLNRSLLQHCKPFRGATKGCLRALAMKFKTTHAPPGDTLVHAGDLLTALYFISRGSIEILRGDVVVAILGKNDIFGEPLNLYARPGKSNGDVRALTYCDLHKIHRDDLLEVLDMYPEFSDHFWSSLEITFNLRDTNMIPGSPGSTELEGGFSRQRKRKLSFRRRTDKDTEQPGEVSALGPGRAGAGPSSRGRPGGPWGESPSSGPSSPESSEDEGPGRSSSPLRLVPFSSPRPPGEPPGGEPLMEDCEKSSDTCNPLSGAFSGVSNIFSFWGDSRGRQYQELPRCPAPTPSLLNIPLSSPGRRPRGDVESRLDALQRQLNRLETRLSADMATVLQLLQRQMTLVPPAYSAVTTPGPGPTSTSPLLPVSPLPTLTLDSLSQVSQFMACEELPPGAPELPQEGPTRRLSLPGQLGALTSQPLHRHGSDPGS
Sequence of Cytochrome P450 2C19 (P33261 whole entry): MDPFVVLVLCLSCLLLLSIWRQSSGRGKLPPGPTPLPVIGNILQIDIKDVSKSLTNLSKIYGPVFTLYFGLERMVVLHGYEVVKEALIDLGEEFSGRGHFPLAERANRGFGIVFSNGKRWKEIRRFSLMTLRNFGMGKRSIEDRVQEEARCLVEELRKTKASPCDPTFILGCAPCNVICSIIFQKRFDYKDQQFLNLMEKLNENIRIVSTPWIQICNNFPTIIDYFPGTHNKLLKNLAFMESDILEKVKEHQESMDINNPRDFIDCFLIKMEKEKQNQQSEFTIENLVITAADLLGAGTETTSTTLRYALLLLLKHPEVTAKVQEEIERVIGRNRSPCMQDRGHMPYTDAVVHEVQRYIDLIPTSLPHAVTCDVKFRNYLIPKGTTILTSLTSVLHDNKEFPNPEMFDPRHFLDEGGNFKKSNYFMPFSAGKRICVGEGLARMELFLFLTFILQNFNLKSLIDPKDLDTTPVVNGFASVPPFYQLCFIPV
Sequence of Cytochrome P450 2D6 (P10635 whole entry): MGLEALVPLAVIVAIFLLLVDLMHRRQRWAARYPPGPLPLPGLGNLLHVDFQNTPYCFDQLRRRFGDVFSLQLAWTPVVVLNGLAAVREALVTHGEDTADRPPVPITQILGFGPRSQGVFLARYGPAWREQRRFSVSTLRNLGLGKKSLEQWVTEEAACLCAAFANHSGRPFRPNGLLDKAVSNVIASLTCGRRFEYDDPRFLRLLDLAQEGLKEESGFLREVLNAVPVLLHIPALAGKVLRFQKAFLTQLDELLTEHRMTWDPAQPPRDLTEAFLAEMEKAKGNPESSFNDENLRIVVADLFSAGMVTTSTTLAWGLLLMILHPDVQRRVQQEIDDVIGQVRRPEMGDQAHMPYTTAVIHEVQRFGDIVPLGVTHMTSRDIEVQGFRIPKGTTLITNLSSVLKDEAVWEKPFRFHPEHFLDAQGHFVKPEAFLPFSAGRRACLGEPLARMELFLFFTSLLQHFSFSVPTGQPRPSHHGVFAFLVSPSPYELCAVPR
Sequence of Cytochrome P450 3A4 (P08684 whole entry): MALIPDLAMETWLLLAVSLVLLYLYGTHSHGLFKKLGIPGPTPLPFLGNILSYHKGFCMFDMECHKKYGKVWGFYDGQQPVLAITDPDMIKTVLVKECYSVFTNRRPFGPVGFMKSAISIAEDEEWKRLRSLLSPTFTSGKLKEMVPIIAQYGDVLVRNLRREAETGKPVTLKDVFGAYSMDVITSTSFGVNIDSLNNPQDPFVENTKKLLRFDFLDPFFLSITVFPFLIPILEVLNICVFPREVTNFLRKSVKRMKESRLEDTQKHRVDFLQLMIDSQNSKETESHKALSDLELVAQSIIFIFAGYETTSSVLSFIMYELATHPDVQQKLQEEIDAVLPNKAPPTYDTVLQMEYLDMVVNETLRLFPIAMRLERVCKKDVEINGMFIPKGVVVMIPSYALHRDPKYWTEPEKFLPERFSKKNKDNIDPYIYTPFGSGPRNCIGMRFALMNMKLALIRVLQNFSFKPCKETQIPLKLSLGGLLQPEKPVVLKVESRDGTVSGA

For the compound `COc1ncc2cc1NS(=O)(=O)c1cccc(c1)C(=O)NCc1cc(ccn1)-c1ccnc3ccc-2cc13`, the half-maximal inhibitory concentration (IC50) (commonly the concentration that gives 50% inhibition) in data set [1] was 6.1 nM; in data set [2], 122 nM and 72.2 nM; in data set [3], over 30000 nM.

For the compound `COc1ncc2cc1NS(=O)(=O)c1cccc(c1)C(=O)NCc1cncc(c1)-c1ccnc3ccc-2nc13`, the concentration for half-maximal inhibition (IC50) was 49 nM in [2] and over 30000 nM in data set [3].

`COc1ncc2cc1NS(=O)(=O)c1cc(c(F)cc1F)C(=O)NCc1cncc(c1)-c1ccnc3ccc-2cc13`: the IC50 in [1] is 0.8 nM; in data set [2], 22.3 nM; at Cytochrome P450 1A2, over 30000 nM; at Cytochrome P450 3A4 it was over 30000 nM; against Cytochrome P450 2C9, 8300 nM; against Cytochrome P450 2C19, over 30000 nM. The half-maximal inhibitory concentration (IC50) (at Cytochrome P450 2D6; in [3]) was over 30000 nM throughout. The Ratio IC50 in the data set listed under Homo sapiens was determined as 27.8. In [4], the EC50 – broadly, the midpoint of the concentration-response curve – amounted to 10.7 nM. Moreover, the AUC(0-inf) (commonly the area under the concentration-time curve extrapolated to infinity) in [5] turned out to be 9470 ng·h/mL; in data set [15], 7680 ng·h/mL. The remaining at 0.25 h, 0.5 µM is 89% in [6], 88% in [7] and 97% in [8]. Also, the results for the half-life in [9] and in data set [14] were 34.2 min and 167 min, respectively. Also, the clearance – broadly, a measure of how efficiently the substance is removed, as volume per time – in [10] is 8.83 mL/min/kg. Moreover, in data set [11], the Vd (as a rule, a proportionality between amount in the body and measured concentration, not a real space) amounted to 0.28 L/kg. The Cmax (commonly the highest concentration seen after dosing) in data set [12] came to 3390 ng/mL. Moreover, the time of peak concentration (Tmax) (in general, the time at which the peak concentration occurs) in [13] was 15 min. In data set [16], the bioavailability (in general, dose-corrected exposure relative to a reference, in per cent) turned out to be 40.6%. This compound also showed a concentration at 8 h in data set [17] of 264 ng/mL.

On to `COc1ncc2cc1NS(=O)(=O)c1cc(c(F)cc1F)C(=O)NCc1cccc(c1)-c1ccnc3ccc-2cc13`, for which, in data set [2], the IC50 stood at 63.8 nM.

For `COc1ncc2cc1NS(=O)(=O)c1cccc(c1)C(=O)NCCn1cc(cn1)-c1ccnc3ccc-2cc13`, the IC50 in data set [2] was found to be 249 nM.

In the case of `COc1ncc2cc1NS(=O)(=O)c1cccc(c1)C(=O)NCCn1cc(cn1)-c1cnc3ccc-2nn13`, the IC50 in [2] was 5.6 nM.

In the case of `COc1ncc2cc1NS(=O)(=O)c1cccc(c1)C(=O)NCc1ccc(F)c(c1)-c1ccnc3ccc-2cc13`, in [2], the IC50 was 655 nM.

Regarding `COc1ncc2cc1NS(=O)(=O)c1cccc(c1)C(=O)NCC1CCN(CC1)c1ncnc3ccc-2cc13`, the IC50 in [2] was found to be 23.4 nM.

Take `COc1ncc2cc1NS(=O)(=O)c1cccc(c1)C(=O)NCc1cccc(c1)-c1ccnc3ccc-2nc13`: the IC50 in [2] is over 10000 nM.

Turning to `COc1ncc2cc1NS(=O)(=O)c1cccc(c1)C(=O)NCc1cncc(c1)-c1ccnc3ccc-2cc13`, the IC50 in data set [2] came out at 0.3 nM.

`COc1ncc2cc1NS(=O)(=O)c1cccc(c1)C(=O)NCc1cncc(c1)-c1cnc3ccc-2nn13`: the IC50 in [1] was 3 nM; in data set [2] it was 16.7 nM; in [3], over 30000 nM. In the data set filed under Homo sapiens, the Ratio IC50 worked out at 5.5. The EC50 in [4] came out at 99.4 nM.

`COc1ncc2cc1NS(=O)(=O)c1cccc(c1)C(=O)NCC1CCN(CC1)c1ccnc3ccc-2cc13`: the IC50 in [2] came out at 4.1 nM.
